According to ChEMBL document CHEMBL1127730, “Bicyclic hydantoins with a bridgehead nitrogen. Comparison of anticonvulsant activities with binding to the neuronal voltage-dependent sodium channel” (J Med Chem, 1994):
Activity calls are given as the source filed them. No cut-off for these calls is given here.

Legend:
[1] = target: Sodium channel alpha subunits; brain (Types I, II, III) (Rattus norvegicus, UniProt P04775+P04774+P08104); experiment: Inhibition of binding to sodium channel of rat cerebral cortex; assay type: tissue-based
In short: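 Rat cerebral cortex synaptosomes (~1 mg protein) incubated 40 min at 25 °C with 10 nM [3H]BTX-B, 50 μg/mL scorpion venom and test compound at seven concentrations. Filtration, ice-cold buffer washes, scintillation counting. Nonspecific binding defined with 300 μM veratridine. Triplicate runs with 40 μM DPH control tube. IC50 by Probit analysis, excluding doses giving <10% or >90% inhibition.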

[2] = Partition coefficient (logP); assay type: physicochemical; conditions: octanol/water
In short: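 Calculated rather than measured: the parent-structure log P value is summed with π contributions for the substituents. Both sets of constants come from published tables.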

Mus musculus [3] = experiment: Number of animals protected or toxic compared to number tested in subcutaneous administration in mice; 1/1; assay type: functional
In short: (§1)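 Mice dosed ip and tested 30 min later. Phase I screen is qualitative: maximal electroshock and subcutaneous metrazol (scMet) seizure tests, plus a rotorod test for neurotoxicity. Reported as the best active dose in mg/kg, with animals protected (or toxic) over the number tested. Run by the NINDS Antiepileptic Drug Development Program.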

Mus musculus [4] = experiment: Anticonvulsant activity was measured as inhibition of convulsions by subcutaneous administration in mice; assay type: functional; in short: as §1
Mus musculus [5] = experiment: Anticonvulsant activity was measured as inhibition of convulsions by maximal electric shock (MES) method in Phase-I by intraperitoneal administration in mice; assay type: functional; in short: as §1
Mus musculus [6] = experiment: Anticonvulsant activity was measured as inhibition of convulsions by rotarod test in Phase-I by intraperitoneal administration in mice; assay type: functional; in short: as §1
Mus musculus [7] = experiment: Time taken for measure Anticonvulsant activity in Phase -II by intraperitoneal administration in mice; assay type: functional
Mus musculus [8] = experiment: Anticonvulsant activity was measured by rotarod test in Phase -II by intraperitoneal administration in mice; assay type: functional; conditions: ip
In short: (§2)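 Phase II quantification in mice dosed ip: ED50 against maximal electroshock seizures and rotorod neurotoxic TD50, both in mg/kg. The 95% confidence intervals are given in brackets. Run by the NINDS Antiepileptic Drug Development Program.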

Mus musculus [9] = experiment: Number of animals protected or toxic compared to number tested maximal electric shock (MES) method in Phase-I by intraperitoneal administration in mice; 3/3; assay type: functional; in short: as §1
Mus musculus [10] = experiment: Number of animals protected or toxic compared to number tested rotarod test in Phase-I by intraperitoneal administration in mice; 4/4; assay type: functional; in short: as §1
Mus musculus [11] = experiment: Anticonvulsant activity was measured by maximal electric shock (MES) method in Phase -II by intraperitoneal administration in mice; assay type: functional; conditions: ip; in short: as §2
Mus musculus [12] = experiment: Number of animals protected or toxic compared to number tested rotarod test in Phase-I by intraperitoneal administration in mice; 8/8; assay type: functional, organism-based; in short: as §1
Mus musculus [13] = experiment: Number of animals protected or toxic compared to number tested in subcutaneous administration in mice; 3/4; assay type: functional, organism-based; in short: as §1
Mus musculus [14] = experiment: Number of animals protected or toxic compared to number tested maximal electric shock (MES) method in Phase-I by intraperitoneal administration in mice; 1/1; assay type: functional; in short: as §1
Mus musculus [15] = experiment: Number of animals protected or toxic compared to number tested rotarod test in Phase-I by intraperitoneal administration in mice; 1/4; assay type: functional; in short: as §1
Mus musculus [16] = experiment: Number of animals protected or toxic compared to number tested in subcutaneous administration in mice; 4/4; assay type: functional; in short: as §1
Mus musculus [17] = experiment: Number of animals protected or toxic compared to number tested maximal electric shock (MES) method in Phase-I by intraperitoneal administration in mice; 1/3; assay type: functional; in short: as §1

Row | SMILES | IC50 [1] | logP [2] | Activity (Mus musculus [3]) | Activity (Mus musculus [4]) | Activity (Mus musculus [5]) | Activity (Mus musculus [6]) | Time (Mus musculus [7]) | TD50 (Mus musculus [8]) | Activity (Mus musculus [9]) | Activity (Mus musculus [10]) | ED50 (Mus musculus [11]) | Activity (Mus musculus [12]) | Activity (Mus musculus [13]) | Activity (Mus musculus [14]) | Activity (Mus musculus [15]) | Activity (Mus musculus [16]) | Activity (Mus musculus [17])
1 | CCCCC1(c2ccccc2)NC(=O)NC1=O (stereo not drawn) | 103 µM | 2.46 |  |  |  |  |  |  |  |  |  |  |  |  |  |  | 
2 | O=C1O[C@@]2(c3ccccc3)CCCCN1C2=O |  | 2.65 | 1 | 300 mg/kg | >300 mg/kg | >300 mg/kg |  |  |  |  |  |  |  |  |  |  | 
3 | CN1C(=O)OC(C)(C)C1=O [TRIMETHADIONE] | > 1000 µM | -0.37 |  |  |  |  | 1 h | 810 mg/kg |  |  |  |  |  |  |  |  | 
4 | CCCCC1(c2ccccc2)NC(=O)N(C)C1=O (stereo not drawn) | 285 µM | 3.01 |  |  |  |  |  |  |  |  |  |  |  |  |  |  | 
5 | CCCCCC1(c2ccccc2)NC(=O)NC1=O (stereo not drawn) | 39 µM | 2.96 |  |  |  |  |  |  |  |  |  |  |  |  |  |  | 
6 | O=C1NC2(c3ccccc3)CCCCCN1C2=O (stereo not drawn) | 427 µM | 2.51 |  | >300 mg/kg | 100 mg/kg | 300 mg/kg | 0.25 h | 124 mg/kg | 3 | 4 | 86 mg/kg |  |  |  |  |  | 
7 | O=C1OC2(c3ccccc3)CCCCCN1C2=O (stereo not drawn) | 160 µM | 3.05 | Active | 100 mg/kg | 100 mg/kg | 100 mg/kg | 0.25 h | 147 mg/kg | 3 |  | 66 mg/kg | Active |  |  |  |  | 
8 | O=C1NC2(c3ccccc3)CCCCN1C2=O (stereo not drawn) | 700 µM | 2.01 |  | 100 mg/kg | 100 mg/kg | 300 mg/kg |  |  | 3 | Active |  |  | Weak activity |  |  |  | 
9 | CCC1(c2ccccc2)OC(=O)N(C)C1=O (stereo not drawn) |  | 2.65 | 1 | 30 mg/kg | 300 mg/kg | 300 mg/kg | 0.5 h | 504 mg/kg |  |  |  |  |  | 1 | 1 |  | 
10 | O=C1NC(=O)C(c2ccccc2)(c2ccccc2)N1 [PHENYTOIN] |  | 2.46 |  |  |  |  | 2 h |  |  |  | 10 mg/kg |  |  |  |  |  | 
11 | CCCC1(c2ccccc2)NC(=O)NC1=O (stereo not drawn) | 162 µM | 1.96 |  | 100 mg/kg | 30 mg/kg | 100 mg/kg | 1 h | 85 mg/kg |  | 4 | 25 mg/kg |  |  | 1 |  | 4 | 
12 | NC(=O)C1(c2ccccc2)CCCCCNC1=O (stereo not drawn) |  |  |  | 300 mg/kg | 100 mg/kg | 300 mg/kg |  |  |  | 4 |  |  |  |  |  | 4 | 1
